# ChEMBL document CHEMBL3297710, “Polyhydroxy cyclohexanols from a Dendrodochium sp. fungus associated with the sea cucumber Holothuria nobilis Selenka” (J Nat Prod, 2014)
# Active and inactive are the calls of the source. No cut-off for these calls is given here.
# Key:
# A549 = experiment: Cytotoxicity against human A549 cells assessed as growth inhibition by MTT assay; assay type: functional, cell-based
# Method in brief: (§1)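 Modified MTT colorimetric assay on human lung adenocarcinoma A549 and human osteosarcoma MG63 cells, with adriamycin as the positive control.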
# MG-63 = experiment: Cytotoxicity against human MG63 cells assessed as growth inhibition by MTT assay; assay type: functional, cell-based; method in brief: as §1
# Candida albicans [1] = experiment: Antifungal activity against Candida albicans Y0109 assessed as growth inhibition by automatic microplate reader analysis; assay type: functional
# Method in brief: (§2)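 Broth microdilution growth read by optical density at 630 nm on a microplate reader. MIC80 was taken as the first well showing roughly 80% growth reduction relative to the drug-free well.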
# Candida albicans [2] = experiment: Antifungal activity against Candida albicans SC5314 assessed as growth inhibition by automatic microplate reader analysis; assay type: functional; method in brief: as §2
# Candida parapsilosis = experiment: Antifungal activity against Candida parapsilosis 22019 assessed as growth inhibition by automatic microplate reader analysis; assay type: functional; details: Lodderomyces parapsilosis; method in brief: as §2
# Nakaseomyces glabratus = experiment: Antifungal activity against Candida glabrata 537 assessed as growth inhibition by automatic microplate reader analysis; assay type: functional; method in brief: as §2
# Cryptococcus neoformans = experiment: Antifungal activity against Cryptococcus neoformans 32609 assessed as growth inhibition by automatic microplate reader analysis; assay type: functional; method in brief: as §2
# Aspergillus fumigatus = experiment: Antifungal activity against Aspergillus fumigatus 07544 assessed as growth inhibition by automatic microplate reader analysis; assay type: functional; method in brief: as §2
# Trichophyton rubrum = experiment: Antifungal activity against Trichophyton rubrum Cmccftla assessed as growth inhibition by automatic microplate reader analysis; assay type: functional; method in brief: as §2
# Nannizzia gypsea = experiment: Antifungal activity against Microsporum gypseum Cmccfmza assessed as growth inhibition by automatic microplate reader analysis; assay type: functional; method in brief: as §2
SMILES,IC50 (A549),inhibition (MG-63),inhibition (A549),MIC80 (Candida albicans [1]) [µg/mL],MIC80 (Candida albicans [2]) [µg/mL],MIC80 (Candida parapsilosis) [µg/mL],MIC80 (Nakaseomyces glabratus) [µg/mL],MIC80 (Cryptococcus neoformans) [µg/mL],MIC80 (Aspergillus fumigatus) [µg/mL],MIC80 (Trichophyton rubrum) [µg/mL],MIC80 (Nannizzia gypsea) [µg/mL]
COc1cccc2c1C(=O)c1c(O)c3c(c(O)c1C2=O)C[C@@](O)(C(=O)CO)C[C@@H]3O[C@H]1C[C@H](N)[C@H](O)[C@H](C)O1 [DOXORUBICIN],Not Active,inactive,–,–,–,–,–,–,–,–,–
C/C=C/C=C/C=C/[C@H]1C[C@@H](O)[C@H](O)[C@H](O)[C@@H]1CO,–,inactive,inactive,16,> 64,> 64,> 64,> 64,> 64,> 64,> 64
OC(Cn1cncn1)(Cn1cncn1)c1ccc(F)cc1F [FLUCONAZOLE],–,–,–,0.25,0.25,1,2,1,> 64,1,8
C[C@@H](O)/C=C/C=C/[C@H]1OC[C@H]2[C@@H](O)[C@@H](O)[C@H](O)C[C@@H]21,–,inactive,inactive,> 64,> 64,> 64,> 64,> 64,> 64,> 64,> 64
C/C=C/C=C/C=C/[C@H]1C[C@@H](O)[C@H](O)C(=O)[C@@H]1CO,–,inactive,inactive,16,16,16,16,16,> 64,16,> 64
CC(=O)N1CCN(c2ccc(OCC3COC(Cn4ccnc4)(c4ccc(Cl)cc4Cl)O3)cc2)CC1 (configuration not stated) [KETOCONAZOLE],–,–,–,0.0625,0.125,0.25,0.125,0.25,2,0.0625,0.125
C[C@@H](c1ncncc1F)[C@](O)(Cn1cncn1)c1ccc(F)cc1F [VORICONAZOLE],–,–,–,0.5,0.25,2,0.25,0.25,4,0.125,0.5
CN(C/C=C/C#CC(C)(C)C)Cc1cccc2ccccc12 [TERBINAFINE],–,–,–,> 64,64,8,8,8,4,1,0.25
C/C=C/C=C/C=C/[C@H]1C[C@@H](O)C[C@H](O)[C@@H]1CO,–,inactive,inactive,16,16,16,16,8,> 64,8,16
CCC(C)n1ncn(-c2ccc(N3CCN(c4ccc(OCC5COC(Cn6cncn6)(c6ccc(Cl)cc6Cl)O5)cc4)CC3)cc2)c1=O (configuration not stated) [ITRACONAZOLE],–,–,–,4,4,8,2,4,32,2,4
